In ChEMBL document CHEMBL1144847, “Novel uracil-based 2-aminoanilide and 2-aminoanilide-like derivatives: histone deacetylase inhibition and in-cell activities” (Bioorg Med Chem Lett, 2008):
The source made the active and inactive calls. No cut-off for these calls is given here.

How the values were obtained:
U-937 [1] = assay: Induction of granulocytic differentiation in human U937 cells assessed as CD11c expression at 5 uM after 30 hrs; type: functional
Outline: (§1)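 U937 cells stimulated 30 h at 5 µM; granulocytic differentiation measured as CD11c expression, reported as percent CD11c-positive/PI-negative cells; SAHA and MS-275 at 5 µM as references.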

U-937 [2] = assay: Induction of p21 expression in human U937 cells at 5 uM after 24 hrs; type: functional, cell-based
Outline: (§2)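 U937 cells exposed at 5 µM for 24 h; induction of p21WAF1/CIP1 assessed alongside histone H3 and α-tubulin acetylation.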

U-937 [3] = assay: Induction of histone H4 hyperacetylation in human U937 cells; type: functional, cell-based
U-937 [4] = assay: Induction of alpha tubulin hyperacetylation in human U937 cells; type: functional, cell-based
Outline: (§3)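 U937 cells exposed at 5 µM for 24 h; acetylation of histone H3 and α-tubulin assessed as markers of class I HDAC and HDAC6 inhibition, respectively.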

U-937 [5] = assay: Induction of apoptosis in human U937 cells; type: functional, cell-based
Outline: (§4)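 U937 cells exposed at 5 µM for 30 h; apoptosis quantified by Annexin V/propidium iodide double staining, expressed as percent apoptotic cells; SAHA and MS-275 at 5 µM as references.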

U-937 [6] = assay: Induction of granulocytic differentiation in human U937 cells; type: functional, cell-based; outline: as §1
U-937 [7] = assay: Induction of apoptosis in human U937 cells at 5 uM after 30 hrs; type: functional; outline: as §4
Histone deacetylase 1 = Histone deacetylase 1 (Homo sapiens, UniProt Q13547); assay: Inhibition of human HDAC1 in U937 cells by immunoprecipitation assay; type: cell-based, U-937
Sequence of Histone deacetylase 1 (Q13547 whole entry): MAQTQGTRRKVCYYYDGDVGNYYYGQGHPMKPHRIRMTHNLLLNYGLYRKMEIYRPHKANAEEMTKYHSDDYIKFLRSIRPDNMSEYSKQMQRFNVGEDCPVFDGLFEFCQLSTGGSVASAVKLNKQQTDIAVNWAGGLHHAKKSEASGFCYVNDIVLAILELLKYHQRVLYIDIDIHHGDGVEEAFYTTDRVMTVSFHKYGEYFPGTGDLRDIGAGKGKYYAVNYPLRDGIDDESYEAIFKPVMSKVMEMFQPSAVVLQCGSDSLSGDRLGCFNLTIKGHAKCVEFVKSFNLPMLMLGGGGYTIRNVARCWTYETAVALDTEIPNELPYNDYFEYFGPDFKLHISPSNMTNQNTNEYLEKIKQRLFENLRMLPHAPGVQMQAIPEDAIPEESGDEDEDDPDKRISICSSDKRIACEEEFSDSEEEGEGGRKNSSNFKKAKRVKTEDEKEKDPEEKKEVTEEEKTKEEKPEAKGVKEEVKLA

Histone deacetylase 4 = Histone deacetylase 4 (Homo sapiens, UniProt P56524); assay: Inhibition of human HDAC4 in U937 cells by immunoprecipitation assay; type: cell-based, U-937
Sequence of Histone deacetylase 4 (P56524 whole entry): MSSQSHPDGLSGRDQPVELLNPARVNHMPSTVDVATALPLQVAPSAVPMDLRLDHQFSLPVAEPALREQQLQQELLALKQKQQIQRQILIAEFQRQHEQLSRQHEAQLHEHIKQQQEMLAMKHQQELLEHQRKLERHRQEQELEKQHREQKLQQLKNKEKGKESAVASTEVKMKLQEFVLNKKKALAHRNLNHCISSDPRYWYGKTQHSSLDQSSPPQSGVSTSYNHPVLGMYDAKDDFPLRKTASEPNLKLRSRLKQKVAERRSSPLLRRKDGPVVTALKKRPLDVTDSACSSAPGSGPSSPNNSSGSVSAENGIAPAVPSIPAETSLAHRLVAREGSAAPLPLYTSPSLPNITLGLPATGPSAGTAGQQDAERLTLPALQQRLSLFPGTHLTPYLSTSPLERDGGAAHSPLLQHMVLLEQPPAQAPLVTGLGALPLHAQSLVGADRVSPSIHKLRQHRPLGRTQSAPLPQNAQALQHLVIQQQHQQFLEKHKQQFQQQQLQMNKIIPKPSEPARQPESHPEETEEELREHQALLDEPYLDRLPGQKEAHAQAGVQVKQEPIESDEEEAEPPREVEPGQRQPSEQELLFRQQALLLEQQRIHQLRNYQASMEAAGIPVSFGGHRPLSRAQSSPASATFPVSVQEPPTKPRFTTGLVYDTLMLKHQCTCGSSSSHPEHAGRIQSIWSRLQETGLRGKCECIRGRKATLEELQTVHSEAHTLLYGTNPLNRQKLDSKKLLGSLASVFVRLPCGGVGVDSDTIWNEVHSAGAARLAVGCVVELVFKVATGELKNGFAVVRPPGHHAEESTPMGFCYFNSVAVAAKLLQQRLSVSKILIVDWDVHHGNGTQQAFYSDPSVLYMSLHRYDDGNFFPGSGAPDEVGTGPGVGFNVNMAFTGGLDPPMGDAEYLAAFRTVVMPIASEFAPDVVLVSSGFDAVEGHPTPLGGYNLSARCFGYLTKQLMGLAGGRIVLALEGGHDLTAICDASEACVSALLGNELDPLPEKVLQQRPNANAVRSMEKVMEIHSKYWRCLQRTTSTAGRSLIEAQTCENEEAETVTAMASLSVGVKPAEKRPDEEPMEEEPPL

U-937 [8] = assay: Cell cycle arrest in human U937 cells assessed as accumulation at G2 phase at 5 uM after 30 hrs; type: functional, cell-based
Outline: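 U937 human leukemia cells exposed to compound at 5 µM for 30 h; cell-cycle distribution analysed, arrest read as accumulation in S or G2 phase; SAHA and MS-275 at 5 µM as reference drugs.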

U-937 [9] = assay: Induction of histone H4 hyperacetylation in human U937 cells at 5 uM; type: functional, cell-based
U-937 [10] = assay: Induction of histone H3 hyperacetylation in human U937 cells at 5 uM; type: functional, cell-based; outline: as §3
U-937 [11] = assay: Induction of alpha tubulin hyperacetylation in human U937 cells at 5 uM; type: functional, cell-based; outline: as §3
U-937 [12] = assay: Induction of p21 expression in human U937 cells; type: functional, cell-based; outline: as §2

Compound	Activity (U-937 [1])	Activity (U-937 [2])	Activity (U-937 [7])	other results
Nc1ccccc1NC(=O)CCCCCc1nc(-c2ccc(-c3ccccc3)cc2)cc(=O)[nH]1	45.9%	Active		
Nc1cccc2cccc(NC(=O)CCCCSc3nc(-c4ccccc4)cc(=O)[nH]3)c12	30.3%	Active		
Nc1ccccc1NC(=O)c1ccc(CNC(=O)OCc2cccnc2)cc1 [ENTINOSTAT]	30.8%		3.5%	Activity (U-937 [3]): Active; Activity (U-937 [4]): inactive; Activity (U-937 [5]): inactive; Activity (U-937 [6]): Active
O=C(CCCCCC(=O)Nc1ccccc1O)Nc1ccccc1	36.6%			
Nc1ccccc1NC(=O)c1ccc(CSc2nc(-c3ccccc3)cc(=O)[nH]2)cc1	47.6%	Active		IC50 (Histone deacetylase 1): 0.2 µM; IC50 (Histone deacetylase 4): 125 µM; Activity (U-937 [8]): Active
Nc1ccccc1NC(=O)CCCCCC(=O)Nc1ccccc1	18.3%			Activity (U-937 [9]): Active; Activity (U-937 [10]): Active; Activity (U-937 [11]): inactive
Nc1cccc2cccc(NC(=O)CCCCCc3nc(-c4ccc(-c5ccccc5)cc4)cc(=O)[nH]3)c12	67.6%			
O=C(CCCCCCC(=O)Nc1ccccc1)NO [VORINOSTAT]	21.5%		16.8%	Activity (U-937 [3]): Active; Activity (U-937 [4]): Active; Activity (U-937 [12]): Active; Activity (U-937 [5]): Active; Activity (U-937 [6]): Active
Nc1ccccc1NC(=O)CCCCCc1nc(-c2ccccc2)cc(=O)[nH]1		Active	4.8%	
Nc1ccccc1NC(=O)CCCCSc1nc(-c2ccccc2)cc(=O)[nH]1		Active		
